# Assay results taken from ChEMBL document CHEMBL1165978, “Synthesis and evaluation of in vitro anticancer activity of some novel isopentenyladenosine derivatives” (Bioorg Med Chem, 2010).
# Activity calls are given as the source filed them. The rule behind the calls is not given here.
# How the values were obtained:
# T-24 [1] = assay: Antiproliferative activity against quiescent human T24 cells at 10 uM after 72 hrs by MTT assay; assay type: functional, cell-based
# How it was run: (§1)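 T24 cells were seeded at 2000/cm², and 16 h later were exposed to starvation medium (D-MEM, 0.1% FBS) or fresh complete medium (10% FBS) and treated with compound, with 0.01% DMSO as control. For the final 1 h the medium held MTT at 0.5 mg/mL. Formazan was then dissolved in DMSO for read-out. Data are mean ± SD of at least 3 experiments in triplicate, Student's t test.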
# T-24 [2] = assay: Antiproliferative activity against proliferating human T24 cells assessed as mild decrease in viable cell count at 10 uM after 72 hrs by trypan blue exclusion assay; assay type: functional, cell-based
# How it was run: (§2)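 T24 cells were seeded at 2000/cm² in growth medium and allowed to attach for 16 h. They were then switched to complete medium (D-MEM, 10% FBS, 1 mM L-glutamine, penicillin/streptomycin) or to starvation medium (D-MEM, 0.1% FBS, 48 h, to induce quiescence). After 48 h, compound was added for 72 h, with 0.01% DMSO as control. Cells were trypsinized, stained with trypan blue and counted in a Burker chamber. Data are mean ± SD of at least 3 experiments in triplicate.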
# T-24 [3] = assay: Antiproliferative activity against quiescent human T24 cells assessed as decrease in viable cell count at 10 uM after 72 hrs by trypan blue exclusion assay; assay type: functional, cell-based; how it was run: as §2
# T-24 [4] = assay: Cytotoxicity against human T24 cells assessed as mild inhibition of cell colony formation at 10 uM after 24 hrs by crystal violet staining; assay type: functional, cell-based
# T-24 [5] = assay: Antimetastatic activity in human T24 cells assessed as inhibition of EGF-stimulated cellular migration at 10 uM after 16 hrs by microscopic analysis; assay type: functional, cell-based
# How it was run: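 Confluent T24 monolayers in 24-well plates were scratch-wounded, then given EGF (100 ng/mL) plus compound for 16 h, with DMSO (0.01% final) as control. Cells moving into the wound were photographed by microscope. Four fields per sample were counted and expressed as migration relative to control. Data are from at least 3 experiments in triplicate, mean ± SD, Student's t test.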
# T-24 [6] = assay: Antiproliferative activity against proliferating human T24 cells at 10 uM after 72 hrs by MTT assay in presence of 10% fetal bovine serum
# T-24 [7] = assay: Cytotoxicity against human T24 cells assessed as inhibition of cell colony formation at 10 uM after 24 hrs by crystal violet staining; assay type: functional, cell-based
# T-24 [8] = assay: Antiproliferative activity against proliferating human T24 cells at 10 uM after 72 hrs by MTT assay; assay type: functional, cell-based; how it was run: as §1
SMILES,Activity (T-24 [1]),inhibition (T-24 [2]),inhibition (T-24 [3]),inhibition (T-24 [4]),inhibition (T-24 [5]),Activity (T-24 [6]),inhibition (T-24 [7]),Activity (T-24 [8])
CC(C)=CCNc1nc(N)nc2c1ncn2[C@@H]1O[C@H](CO)[C@@H](O)[C@H]1O,Active,Active,Active,Active,inactive,–,–,–
CC(C)=CC[n+]1cnc2c(ncn2[C@@H]2O[C@H](CO)C[C@H]2O)c1N,–,–,Active,–,inactive,inactive,–,–
CC(C)=CCNc1ncnc2c1ncn2[C@@H]1O[C@H](CO)[C@@H](O)[C@@H]1O,inactive,–,–,–,–,–,inactive,inactive
CC(C)=CCNc1ncnc2c1ncn2[C@@H]1O[C@H](CO)[C@@H](O)[C@H]1O (stereo in doubt; 1a),–,–,–,–,–,–,inactive,–
CC(C)=CCNc1ncnc2c1ncn2[C@@H]1O[C@H](CO)[C@@H](O)[C@H]1O (stereo in doubt),Active,–,–,–,inactive,–,Active,–
